Data on 48 sequences can be found in the EternaBench riboswitch data.

What is called apparent Kd is the concentration giving half-maximal binding under the conditions of the assay.

In this data set the test system is MS2 coat protein. Kind of data set: apparent Kd, MS2 coat protein; higher = weaker binding; RNA-MaP array; FMN 200 µM where present. Put shortly: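 On Illumina sequencing-chip clusters, designs were transcribed by stalled E. coli RNA polymerase and titrated with SNAP-549-labelled MS2 coat protein (0.7 or 1.5 nM, doubling to 3 µM), without and then with constant ligand, in 100 mM Tris-HCl pH 7.5, 80 mM KCl, 4 mM MgCl2, BSA, DTT, yeast tRNA and Tween-20. Apparent Kd is the median of filtered per-cluster curve fits to green signal normalised to red-channel RNA signal and control-cluster median Fmax.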

Where [1] appears, read: designed as: OFF switch for flavin mononucleotide, no ligand.
[2] abbreviates: ligand present: flavin mononucleotide, designed as: OFF switch for flavin mononucleotide.
[3] abbreviates: designed as: ON switch for flavin mononucleotide, no ligand.
Where [4] appears, read: ligand present: flavin mononucleotide, designed as: ON switch for flavin mononucleotide.

As to “GAAAAGUGAGGAUAUGGUAAUGUAAGUAUGUAGUAUGUAAUCCAGAAGGCACAUGAGGAUCACCCAUGUAAAAG”, the “apparent Kd” value worked out at 23 nM under setting [1] and 25.2 nM under setting [2].

Consider “ACAAUAGUAUCUCAUGUAUUACAUGAGGAUCACCCAUGUAACUAGGAUAUGUAUUAGAAUUUACAACAGAAGGAGUUAUUAUGU”, for which the “apparent Kd” value runs as follows: under setting [1], 9.03 nM; under setting [2], 17.7 nM.

In the case of “UGAACAAUGUAGAAGGCCCAUAUUUAUAUAUAGGGAGGAUAUACAUGAGGAUCACCCAUGUAAAGAGCAAGAGGAUUUGACAGA”, the “apparent Kd” value worked out at 10.4 nM under setting [1] and 22.2 nM under setting [2].

On to “UAUAUAUAGUAAGGAUAUGUAGUUAUUUUAUAAACAGAAGGUACUGACAUGAGGAUCACCCAUGUUUUAGUGUGGGCAUGUAGA”, for which the “apparent Kd” value turned out to be 87.7 nM under setting [1] and 128 nM under setting [2].

For the sequence “GUAGCUAUCGGAGGAUAUUCAUAGCGGAAACGGACAUGAGGAUCACCCAUGUGGCGAAAGCCUUGGGAGAAGGCCGAUAGCUAC”, the “apparent Kd” value is, setting by setting: under setting [3], 39.6 nM; under setting [4], 8.1 nM.

As for “AAGUAGAUCCGAGGAUAUACAAUCCGGAAACGGUACAUGAGGAUCACCCAUGUAGAAGGCGGAUCUACAGGUACUAAAGUACCG”, the “apparent Kd” value is, setting by setting: under setting [1], 6.33 nM; under setting [2], 9.45 nM.

With “GUAGCAUACCAAGGAUAUUCAGGGCUUGGAUAGACAUGAGGAUCACCCAUGUGGCGAAAGUCUAGGGAGAAGGUGGAAUGCUAC”, the “apparent Kd” value runs as follows: under setting [3], 16.8 nM; under setting [4], 15.1 nM.

“CGCAACUCUUCACAUGUAAACAUGAGGAUCACCCAUGUAUUGAGAAGGAGGAAGAAGAGAGAUUCCUAGGAUAUCAGAGUUGCG”: the “apparent Kd” value by setting is: under setting [1], 6.42 nM; under setting [2], 5.84 nM.

In the case of “GCUCCUCGAGUUAGGAUAUGUCGGCUAUCUAAAUGAUAGAAGGGACAUGAGGAUCACCCAUGUCACGGGAUUGA”, the “apparent Kd” value is, setting by setting: under setting [1], 56.7 nM; under setting [2], 58.7 nM.

For the sequence “AGCAUGUGAGGAUAUGUGACCCUCGUCCGAAGGAUGAGGGAAUAGAAGGCACAUGAGGAUCACCCAUGUGAUGA”, the “apparent Kd” value by setting is: under setting [1], 54.1 nM; under setting [2], 156 nM.

As to “AAUUAUUUUUGAGGAUAUCGUGGUGAAACACCACGAGAAGGCAAGAUACACAUGAGGAUCACCCAUGUGAGCCUGAUGCUUAUG”, the “apparent Kd” value turned out to be 16.9 nM under setting [1] and 21.4 nM under setting [2].

Regarding “CUAUGAGCGAUAGGAUAUACUGAGAUUGAGUGGGUAGAAGGAUCGAUAGUGUAGAAGACAUGAGGAUCACCCAUGUUACGGGCC”, the “apparent Kd” value runs as follows: under setting [3], 188 nM; under setting [4], 186 nM.

On to “GAUUGAAAAGGAUAUACAUGAGGAUCACCCAUGUGCUUCAGCUAGGAGACUAGCAUUGGUAGAAGGUUUUAAUC”, for which the “apparent Kd” value amounted to 22.2 nM under setting [1] and 43.9 nM under setting [2].

In the case of “AAAAGACAUGAGGAUCACCCAUGUAAAGACGUGGGAGGAUAUGUAUGGAAACCAGACUGUACAGAAGGCCUUUGUC”, the “apparent Kd” value by setting is: under setting [3], 161 nM; under setting [4], 52.4 nM.

On to “AAGAGUAGAGGAUAUACAUGAGGAUCACCCAUGUAAUCCAGAUAAGGAAGCAUGUCGUGUAGAAGGCUGCAUGA”, for which the “apparent Kd” value under setting [1] was 15.9 nM and the “apparent Kd” value under setting [2] was determined as 12.8 nM.

Turning to “ACGGCACAUGAGGAUCACCCAUGUGCCGAGAGGCGAGGAUAUCGAAAAAAAAAAAAAAAACGAGAAGGCGCGAGAA”, the “apparent Kd” value turned out to be 16.5 nM under setting [3] and 14.4 nM under setting [4].

For the sequence “GACUGACAUGAGGAUCACCCAUGUAUUCGAGCAUGAGGAUAUAUGACACGUCAUCGGCGGAUAGAAGGCAUGGUUG”, the “apparent Kd” value is 124 nM under setting [3] and 185 nM under setting [4].

“GUCUCGAUGUAGAAGGCCGCGUCCGGCUCACGCGGAGGAUAUACAUGAGGAUCACCCAUGUGUCUGUGGCUUAUAUGUUACGGA”: the “apparent Kd” value by setting is: under setting [1], 70.8 nM; under setting [2], 68.3 nM.

With “AAAAAACAUGAGGAUCACCCAUGUGAGGAUAUCCGAAAAAAAAAAAAAAAAAAAAAAAGGAGAAGGCGCAGCAA”, the “apparent Kd” value worked out at 242 nM under setting [1] and 206 nM under setting [2].

As to “UGGGUUUGUAGUUACAUCCCUACACAGGAUAUGGGUAGUUACAUGAGGAUCACCCAUGUUCGAACUCAGAAGGGUGGAUCGUUG”, the “apparent Kd” value amounted to 85.3 nM under setting [3] and 11.3 nM under setting [4].

Regarding “UGGGUAAAUGUAGGAUAUUUAUAUUAAUAGUAUGGAGAAGGACAUGAGGAUCACCCAUGUACAGGGAAUUACCCAUUUCCUCUC”, the “apparent Kd” value reads like this: under setting [1], 1010 nM; under setting [2], 1100 nM.

For the sequence “GGUGCGUAUGUGAGGAUAUGCUGGUCCUUGGAUCGGCAGAAGGCACAUGAGGAUCACCCAUGUGGUGUCGUACA”, the “apparent Kd” value reads like this: under setting [1], 411 nM; under setting [2], 34.7 nM.

Consider “CGAUGACAAAGUCAUCGAAUACGAACAUGAGGAUCACCCAUGUAGGAUAUGCUACUCAAAGAGUAGCAGAAGGACAUGUGCCUU”, for which the “apparent Kd” value under setting [1] is 36.9 nM and the “apparent Kd” value under setting [2] stood at 271 nM.

Take “UUUUACCGAGGAUAUACAUUUUUUUUAUUAUCCUCAUUAUUACAUGAGGAUCACCCAUGUAGAAGGCGGAUUUU”: the “apparent Kd” value came to 52.9 nM under setting [1] and 112 nM under setting [2].

As to “GGAUGACAAAGUCAUCCUAUUCGAACAUGAGGAUCACCCAUGUAGGAUAUGCUUCUCAAAGAGAAGCAGAAGGACAUGUGCUUU”, the “apparent Kd” value was 36.8 nM under setting [1] and 160 nM under setting [2].

On to “CCUAUGUAAGGAUAUAGCCACAUUACGAAUAAGUAGUGUGGCUAGAAGGUACAUGAGGAUCACCCAUGUAUGGG”, for which the “apparent Kd” value amounted to 195 nM under setting [1] and 40.6 nM under setting [2].

With “AAGUCGCACCAGAAGGGUCAACCAAUAAAUUAGACAGGAUAUGGGCGAUAUGUAUGUCGCGACAUGAGGAUCACCCAUGUCCGG”, the “apparent Kd” value under setting [3] came to 17.7 nM and the “apparent Kd” value under setting [4] worked out at 6.08 nM.

As for “AUAGUACAUGAGGAUCACCCAUGUCAGGAUAUCGGAUGUGACAUGAAAAAAAUGUUAAUGAGAAGGGACUAUAA”, the “apparent Kd” value reads like this: under setting [1], 43.6 nM; under setting [2], 49 nM.

“GUGCAAUGAGGAUAUACGUAGGUGAACAUCUGUGUGCUCCUACAUGAGGAUCACCCAUGUAGAAGGCAUGUCAC”: the “apparent Kd” value under setting [1] worked out at 12.3 nM and the “apparent Kd” value under setting [2] came to 22.6 nM.

As to “ACCAUUUACUAAUUAUCUAUACAUGAGGAUCACCCAUGUUAAGAGGAUAUCAUCGUGAAACGCGAUGAGAAGGCUUAGCAUUCG”, the “apparent Kd” value was determined as 55.2 nM under setting [1] and 172 nM under setting [2].

Consider “UUGGACGUCGUAGGAUAUGUAGGAUAUUCCUACAUGAGGAUCACCCAUGUUGACAUGGAAGAUGGACAGAAGGACGAUGUCCAU”, for which the “apparent Kd” value under setting [3] turned out to be 983 nM and the “apparent Kd” value under setting [4] turned out to be 42.1 nM.

On to “CGGUCGAUGUAAGGAUAUCGACUGGAAUACAGUCGAGAAGGUACAUGAGGAUCACCCAUGUAAUCCAAUAAUAAAUAACGACCG”, for which the “apparent Kd” value reads like this: under setting [1], 12.6 nM; under setting [2], 22.5 nM.

“GGAUAGGACAGAGGAUAUACGUGCUAGAGAUACUAGCAAAAUUUCCUCACAUGAGGAUCACCCAUGUAGAAGGCUGUCCUGUCG”: the “apparent Kd” value runs as follows: under setting [1], 17.1 nM; under setting [2], 354 nM.

“AUUGUAAUGUCAGGAUAUAUUAUUUUUUACAUAGUAGAAGGGAUAAUUAUACUCAUGUACAUGAGGAUCACCCAUGUUAAAUAU”: the “apparent Kd” value runs as follows: under setting [3], 58.8 nM; under setting [4], 24.8 nM.

As to “GUAACAUGAGGAUCACCCAUGUAUAGAACACUCAAUAGAUUUGAGGAUAUAGUGGAAUUUACACACUAGAAGGCAGUGGGUGCA”, the “apparent Kd” value is, setting by setting: under setting [3], 181 nM; under setting [4], 253 nM.

As to “GCCUUACCGGUCAGGAUAUACAUUUGUUACUCUUUGUAGAAGGGACAUGAGGAUCACCCAUGUACAUUACAUUC”, the “apparent Kd” value under setting [1] was found to be 19.1 nM and the “apparent Kd” value under setting [2] was 19.2 nM.

For the sequence “AGCCAACAUGAGGAUCACCCAUGUCUACAGGAUUAAGGAUAUGGGCAGGACUUCCCUGCACUAGAAGGUGAUCCAA”, the “apparent Kd” value amounted to 28.9 nM under setting [3] and 251 nM under setting [4].

As to “UCUUAUUGCAAGGAUAUGCAAAUUAUUAUUAAAGCAGAAGGUGCAACAUGAGGAUCACCCAUGUUUCCGGGAAA”, the “apparent Kd” value was 25.2 nM under setting [1] and 104 nM under setting [2].

With “UGGGUCACAGGAUAUACAUGAGGAUCACCCAUGUCGUAUUUCGUGGCGGAGAGCUCGAGUAGAAGGGUGCAUCC”, the “apparent Kd” value amounted to 119 nM under setting [1] and 87.4 nM under setting [2].

In the case of “GGACGUCCCAUUAACAUGAGGAUCACCCAUGUCAAAAGACAUGAGGAUAUGCAUCCUAAUUGGAUGCAGAAGGCAUGGACGUCC”, the “apparent Kd” value is, setting by setting: under setting [3], 1180 nM; under setting [4], 87.3 nM.

With “CUGAUGUUAGGAUAUCAGGCUGUGCACGAAGACGGGCGGCAUGAGAAGGAACAUGAGGAUCACCCAUGUGACGG”, the “apparent Kd” value was determined as 36.3 nM under setting [1] and 77.6 nM under setting [2].

For “UUCAUGUUGCGAGGAUAUCGUGUUAACAUGAGGAUCACCCAUGUAUAGGUUUAUUAAUUAGUUUUCGAGAAGGCGCUUUUAGUA”, the “apparent Kd” value under setting [3] is 215 nM and the “apparent Kd” value under setting [4] is 158 nM.

For the sequence “GAUAGGACAGAGAAGGACAUAGCUAGAGAUACUAGCAUACGAACCUUUACAUGAGGAUCACCCAUGUAGGAUAUCUGUCCUAUC”, the “apparent Kd” value under setting [1] stood at 5.43 nM and the “apparent Kd” value under setting [2] came to 6.78 nM.

With “AUUUAUGUUGAGGAUAUGCUAAAAUGUAUAGUUGCAGAAGGCGACACAUGAGGAUCACCCAUGUUCAUGGAAUU”, the “apparent Kd” value is, setting by setting: under setting [1], 37 nM; under setting [2], 43.7 nM.

Regarding “CUUUAGUGAGGAUAUCAGUAGUAGAACAAUAGUACUACUACUGAGAAGGCACAUGAGGAUCACCCAUGUUCCUC”, the “apparent Kd” value is 31 nM under setting [1] and 157 nM under setting [2].

Turning to “GACGCGCUCACAGGAUAUAGAUCCUCAGUGGCUCUAGAAGGGUGAACGUGCCCGAACGGGACAUGAGGAUCACCCAUGUAAUAA”, the “apparent Kd” value came out at 34.9 nM under setting [3] and 13.2 nM under setting [4].

As for “GGAAAACAUGAGGAUCACCCAUGUGAGGAUAUGAGCGUCUAGUUGAGAGAUUGGACGCUCAGAAGGCACAUGCC”, the “apparent Kd” value runs as follows: under setting [1], 28.5 nM; under setting [2], 247 nM.

Take “CGCAUGCGUAGAAUUAGUUGCUGACAGGAUAUGACAUGAGGAUCACCCAUGUGAUUUAAGAAGAGUCAGAAGGGUCACGAUGCG”: the “apparent Kd” value under setting [1] was determined as 10.7 nM and the “apparent Kd” value under setting [2] is 15.1 nM.
